{
  "source": "BindingDB's records for doi:10.1021/ml500113s",
  "about": "(Rti International, 2014)",
  "molecular_target": "Sodium-dependent serotonin transporter (Rattus norvegicus, UniProt P31652)",
  "sequence (P31652 whole entry)": "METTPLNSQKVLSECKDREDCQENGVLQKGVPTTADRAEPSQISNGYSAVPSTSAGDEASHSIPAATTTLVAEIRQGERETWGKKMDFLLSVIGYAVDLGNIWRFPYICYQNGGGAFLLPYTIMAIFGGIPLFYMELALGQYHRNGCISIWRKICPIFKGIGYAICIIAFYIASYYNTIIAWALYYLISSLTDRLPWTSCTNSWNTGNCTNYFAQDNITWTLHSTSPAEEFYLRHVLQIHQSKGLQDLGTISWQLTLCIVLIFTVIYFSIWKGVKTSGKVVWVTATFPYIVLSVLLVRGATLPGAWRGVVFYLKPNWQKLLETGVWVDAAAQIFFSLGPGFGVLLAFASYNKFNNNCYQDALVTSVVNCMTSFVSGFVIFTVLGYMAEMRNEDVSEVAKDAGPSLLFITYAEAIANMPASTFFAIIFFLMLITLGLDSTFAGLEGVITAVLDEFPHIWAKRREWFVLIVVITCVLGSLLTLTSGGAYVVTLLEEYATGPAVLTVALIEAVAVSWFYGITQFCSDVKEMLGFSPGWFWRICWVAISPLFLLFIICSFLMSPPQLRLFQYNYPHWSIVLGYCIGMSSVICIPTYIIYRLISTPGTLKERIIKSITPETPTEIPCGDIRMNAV",
  "experiment": "Inhibition of SERT-mediated serotonin uptake in rat synaptosomes",
  "summary_of_the_method": "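Synaptosomes prepared from rat brain homogenate. Each compound was run in both the release assay and the uptake-inhibition assay to classify it as a releasing substrate or an uptake inhibitor. Dose-response curves were then completed only for the assigned activity. Values are means ± SD from N = 3 experiments, each performed in triplicate.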",
  "data": [
    {"compound": "CC(NC1CC1)C(=O)c1cccc(Cl)c1", "note": "(stereo unspecified) [2-(N-Cyclopropylamino)-3-chloropropiophenone]", "values": [
      {"measurement": "IC50", "value": 3.18, "unit": "µM"}
    ]}
  ]
}
